Reference: ChEMBL document CHEMBL4513216, “Probing the Open Global Health Chemical Diversity Library for Multistage-Active Starting Points for Next-Generation Antimalarials” (ACS Infect Dis, 2020)

Assay: Toxicity liver stage against HepG2, at 10uM
Assay type: cell-based
Parameters: test concentration 10 uM, cell line HepG2-A16-CD81EGFP
Settings: human, HepG2-A16-CD81EGFP cells; read-out: INHIBITION
Method in brief: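 Uninfected HepG2-A16-CD81EGFP cells, 3 × 10^3 per well, 1536-well, plated on prespotted compound at 10 μM final, parasite-free screening media added to match infected plates; puromycin 10 μM positive, DMSO 0.5% negative; run in parallel with 48 h PbLuc assay at 37 °C, 5% CO2; viability by CellTiter-Glo luminescence, normalized to controls.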

Compound | cytotoxicity at 10 µM [%]
c1ccc(CCCN2CC[C@H](c3nnc(-c4cccnc4)o3)C2)cc1 | -6.1
Cc1nn(C)cc1C1CC(=O)Nc2c1cnn2C (stereo unspecified) | 2.8
O=C(c1cnn2c1OCCC2)N1CCC(Cc2ccccc2)CC1 | 0.524
CC(C)NC(=O)N1CCOC2(CCNCC2)C1 | -2.69
NCC1[C@H]2CN(Cc3cccc(Cl)c3)C[C@@H]12 (stereo partly specified) | -9.17
O=S(=O)(C1CC1)N1CCc2ncnc(-c3ccsc3)c2CC1 | 4.8
CC(C)NC(=O)N1CCOC2(CCCN(c3cccc(C#N)c3)C2)C1 (stereo unspecified) | 11.8
CS(=O)(=O)N1CCN(C(=O)c2cccc(Cl)c2)CC2(CNC(=O)C2)C1 (stereo unspecified) | 6.86
COCC1CN(CC2CC2)Cc2ncn(CC3CC3)c21 (stereo unspecified) | 4.42
CCOC[C@@H]1CC[C@H]2[C@H](CCN2C(=O)c2ccncc2F)O1 | -2.86
CN(C)CCCNC(=O)CNC(=O)N1CCc2c([nH]c3ccccc23)C1 | 3.33
O=C(COc1coc(CN2CCCCC2)cc1=O)Nc1ccc(Cl)cc1 | 3.48
CCOc1ccc(C2CC(=O)Nc3c2c(=O)nc2sccn32)cc1 (stereo unspecified) | -12.7
Cc1nc(-c2cccc(Cl)c2)n(CC(=O)NCC2CCCO2)c(=O)c1C (stereo unspecified) | -7.04
CCOCCCNC(=O)c1nnn(Cc2ccccc2)c1OC | 9.32
O=C(c1noc2c1CCCC2)N1CCCC(c2nccs2)C1 (stereo unspecified) | -2.66
COc1ccc2c(c1)C(=O)NC1(CC2)CCN(Cc2ccc(F)cc2)C1 (stereo unspecified) | 8.16
COCCN1CCCC(c2nc(C)n3c(C)c(C)sc23)C1 (stereo unspecified) | -21.5
Cc1c(C2CCCN(C(=O)OC(C)(C)C)C2)n2c(nc1=O)CCC2 (stereo unspecified) | -16
CNC(=O)C1(c2cnccn2)CCCN1C(=O)c1ccccc1F (stereo unspecified) | -17.1
CNC(=O)C1(c2cnccn2)CCCN1C(=O)c1cccc(C)n1 (stereo unspecified) | -18.6
O=C(c1cncc(Br)c1)N1CCC(O)(Cn2ccc3ccncc32)CC1 | 2.44
Cc1ccc2nc(C3CCCN(CC(C)C)C3)nc(O)c2c1 (stereo unspecified) | 5.48

Compound | cytotoxicity at 10 µM [%]
O=C(CCc1nc(-c2cccnc2)no1)N(CC1CCOC1)C1CC1 (stereo unspecified) | 10.8
N#CCCCS(=O)(=O)NC1(c2cccc(Cl)c2)CC1 | -1.39
Cc1ccc(N(CCC#N)C(=O)CCc2cscn2)cc1C | 6.36
CC(C(=O)N1CCCC1)N1CCN(c2ncc(Cl)cn2)CC1 (stereo unspecified) | -3.34
O=C(COc1ccc(Br)cc1F)Nc1cn[nH]c1 | -24.1
NC(=O)C1CCCN1CCCc1ccc(C(F)(F)F)cc1 (stereo unspecified) | 0.936
CCSCCC(=O)NCc1cnn(-c2ccc(F)cc2F)c1 | -5.61
COc1cc2c(cc1OC)CN(C(=O)NC(C)c1nncn1C)CC2 (stereo unspecified) | -4.54
CN(c1ccccc1)S(=O)(=O)c1cc2c(c(C(=O)O)c1)OCCO2 | -9.47
O=C1CN(c2ccc(CNC(=O)Nc3nccs3)cc2)CCN1 | 1.93
CC(NC(=O)Nc1ccccc1CN1CCOCC1)c1nccs1 (stereo unspecified) | 2.1
CN(C)C(=O)CCCn1ccc(NC(=O)NCc2cccc(F)c2)n1 | 6.85
CCc1nc(CN2CCCN(CC(=O)N3CCOCC3)CC2)no1 | -10.2
CNc1cc(N2CCCC2CNCc2cccc(C#N)c2)ncn1 (stereo unspecified) | -10.7
Cc1cc(CN(CCO)c2ccc(Br)cc2)on1 | 1.78
COC(=O)c1ccc(CCn2cnc(C#N)n2)cc1 | -3.15
CCC1COCCN1C(=O)NCc1nccn1CCc1ccccc1 (stereo unspecified) | 4.42
NC(=O)CCNC(=O)NCC1(c2ccccc2Cl)CCC1 | -53.1
CCc1nc2n(n1)CCCC2NC(=O)Nc1cc(OC)ccc1C (stereo unspecified) | 12.7
CN(CC(F)(F)F)C(=O)CNC(=O)Cc1ccccc1O | 6.31
COc1ccc(C2CCCN2C(=O)c2cc3c([nH]c2=O)CCC3)cc1 (stereo unspecified) | -10.7
COc1cccc(CN(C)C(=O)CN2CCN(CCO)CC2)c1 | 12.3
CN(Cc1cccc(F)c1)C(=O)CN1CCCCC1Cn1cncn1 (stereo unspecified) | -8.25

Compound | cytotoxicity at 10 µM [%]
c1ccc(C2CCCN2Cc2nnnn2C2CC2)cc1 (stereo unspecified) | -5.04
O=C1CCCN1Cc1nnc2n1CCN(Cc1ccco1)C2 | 0.686
CCS(=O)(=O)N1CCN(CCOC)c2ncccc2C1 | 4.37
CCCS(=O)(=O)N1CC[C@H]2O[C@H](c3nnc(C)o3)CC[C@H]21 | -77.4
CCOCC1CN(S(=O)(=O)C2CC2)Cc2cnn(C)c21 (stereo unspecified) | -66.8
O=C(NCC1Cn2nnc(-c3ccsc3)c2CO1)c1ccc[nH]1 (stereo unspecified) | 2.28
CCO[C@H]1CN(C(=O)c2ccnnc2)[C@@H]2COC[C@H]12 | 0.403
Cn1ccnc1CN1CC[C@@H](NS(C)(=O)=O)[C@@H]1Cc1cccnc1 | 8.54
CN(C)C[C@@H]1CN(C(=O)Cc2ccc3ccccc3c2)C[C@@H]1CO | -8.4
Cc1ccc2[nH]c(CN(C)Cc3ccccc3C(=O)O)nc2c1 | 7.01
COc1ccc2nc(O)c(CN(C)Cc3ncc[nH]3)cc2c1 | 0.55
O=C(O)C1(n2ccnc2)CCN(Cc2ccc3occc3c2)CC1 | -4.31
Cc1ccc(CCNC(=O)Cn2nc(C)n(Cc3ccccc3)c2=O)o1 | 1.33
Cc1cc(CN2CCN(CC3CC3)[C@@H]3CS(=O)(=O)C[C@@H]32)cc(C)c1O | 2.78
O=C(c1cccc(-n2cccn2)c1)N1CCCOC(CN2CCCC2)C1 (stereo unspecified) | -7.33
Cc1cc(NC(=O)Cn2ccc(-c3ccc4c(c3)OCO4)n2)n(C)n1 | 6.28
NC(=O)CCNC(=O)C1(N2CCCCC2)Cc2ccccc2C1 | -8.56
Cc1c(CN2CCC(C(=O)O)(n3cccn3)CC2)oc2ccccc12 | -2.67
CCN1CCC2(CCC1=O)CN(c1nccc(N)n1)CCN2C (stereo unspecified) | 0.562
CC(=O)c1cc(CN2C[C@@H](N(C)C)[C@H](C(C)C)C2)cs1 | 0.305
CNc1nc(C(=O)NCc2cccnc2N(C)C2CCCCC2)cs1 | -5.35
COc1cccc(C(=O)N2C[C@@H](C(=O)O)[C@H](c3ccccc3C)C2)c1 | 0.291
Cc1oc(-c2cccc(F)c2F)nc1CN(CCO)C(C)C | -15.2

Compound | cytotoxicity at 10 µM [%]
CC(CO)CN(Cc1ccccc1)C(=O)c1csc(CN(C)C)n1 (stereo unspecified) | -8.69
Cc1c(CN(C)c2cc(C3CCCNC3)ncn2)[nH]c2ccccc12 (stereo unspecified) | 1.99
Cc1cccnc1CN1CCN(C(=O)c2cc(Cl)c[nH]c2=O)CC1 | 6.22
COc1ccc(C)cc1-n1cnnc1C1CCOCC1 | 11.2
OC(CNc1ncnc2c1CCNCC2)C(F)(F)F (stereo unspecified) | -4.92
CCCC(C)CN1CCC(n2cc(CCCO)nn2)CC1 (stereo unspecified) | 3.22
CCSCCNC(=O)C(c1cccc(C)c1)N(C)C (stereo unspecified) | -23
OC1(CN2CCCC2)CCCN(Cc2ccc(F)cc2Cl)C1 (stereo unspecified) | 20.9
Cc1cnn(C(C)C2CC2)c1NC(=O)c1cnccn1 (stereo unspecified) | -5.39
CN(Cc1nccs1)c1nc(-c2ccccn2)nc2c1CCNCC2 | -14
CCCn1nccc1C(=O)N1CCCN(CCCc2ccccc2)CC1 | -2.06
Cc1nc2n(n1)CC(NCc1cc(Cl)c3c(c1)OCCO3)CC2 (stereo unspecified) | -6.14
CCn1ccnc1CN1CCCN(C(=O)c2scnc2C)CC1 | -7.77
CC(C)c1nnc2n1CCN(CCC(=O)N1CCc3ccccc31)C2 | -21.1
Cc1cnn(CC2CCCN2Cc2nnc(C3CC3)n2C)c1 (stereo unspecified) | -12.2
CCn1ccnc1CN1CCCN(C(=O)Cc2ccccc2C)CC1 | -1.99
O=C(Cc1ccccn1)N1CCN(C(=O)CC2CCCCC2)CC1 | 5.35
CCC(C)C(=O)NCc1ccc(-n2cncn2)nc1 (stereo unspecified) | 8.85
Cc1ccc(C)c(NC(=O)C(C)N2CCCN(c3nccs3)CC2)c1 (stereo unspecified) | -19.8
O=C(CCN1CCCN(c2nccs2)CC1)NCC1CCCCC1 | -5.1
O=C(c1ccc(O)c(Cl)c1)N1CCC(c2n[nH]c(C3CC3)n2)CC1 | 6.91
CC(C)c1nc(CN2CCN(C(C)c3nc(C4CC4)no3)CC2)no1 (stereo unspecified) | 6.54
Cc1nc(CN2CCCN(CC(=O)Nc3cccnc3)CC2)no1 | 2.31

Compound | cytotoxicity at 10 µM [%]
CCCC(=O)N1CCc2c(CNS(C)(=O)=O)cncc2C1 | 4.36
c1cnc(NC[C@H]2OC[C@@H]3CCN(Cc4ccsc4)C[C@@H]32)nc1 | -2.01
CCN1CCC2(COCc3cnc(NCC4CC4)nc32)C1 (stereo unspecified) | -12.9
COCC1CN(Cc2cccnc2)Cc2nnn(CC3CC3)c21 (stereo unspecified) | -0.0925
COCC1CN(c2ccc(C)nn2)Cc2cnn(CC3CCOCC3)c21 (stereo unspecified) | 4.62
CN(C)c1cc(C2CCCNC2)ccn1 (stereo unspecified) | -2.68
Cn1cc(CN2C[C@@H]3COC[C@]3(C(=O)NCc3ccccn3)C2)cn1 | -1.07
Cc1ccc(CN2CCc3c(CN(C)C)n[nH]c3C2)s1 | 1.93
CC(C)n1cnc2c1C(C(=O)N1CCCC1)N(CC1CC1)CC2 (stereo unspecified) | 6.59
O=C(C1=CC2(CCN(CCO)CC2)c2ccccc21)N1CCCC1 | -1.16
c1cncc(OCC2CC3(CCN(CC4CC4)CC3)CO2)c1 (stereo unspecified) | 4.95
Cn1nccc1-c1ncc2c(c1C(=O)O)CCN(Cc1cccnc1)C2 | 8.07
O=C(NCCc1ccccn1)[C@@]12CCO[C@@H]1CCN(C1CCC1)C2 | 8.03
COCC1Cn2nnc(-c3cnn(C)c3)c2CN1Cc1ccoc1 (stereo unspecified) | 6.44
COCCN1CCCn2c(nc(Cn3cncn3)cc2=O)C1 | 3.39
O=C(NCCn1nc(C2CCNC2)c2cccnc21)C1CC1 (stereo unspecified) | -25.8
CCN1CC[C@]2(CN(Cc3nccs3)C[C@H]2c2ccccc2)C1=O | 4.89
COCCN1C[C@@H](C)[C@@]2(COCCN(C(=O)c3ccno3)C2)C1 | 7.4
Cn1ccc(C(=O)NC2CCC23CCN(C(=O)c2ccncc2)CC3)c1 (stereo unspecified) | -9.84
